Test results reported in the M2OR odorant receptor database.

Experiments:
Settings in all cases: stereoisomer not certain
UniProt A2ATE5 = molecular target: T1, UniProt A2ATE5
T1 sequence (whole entry): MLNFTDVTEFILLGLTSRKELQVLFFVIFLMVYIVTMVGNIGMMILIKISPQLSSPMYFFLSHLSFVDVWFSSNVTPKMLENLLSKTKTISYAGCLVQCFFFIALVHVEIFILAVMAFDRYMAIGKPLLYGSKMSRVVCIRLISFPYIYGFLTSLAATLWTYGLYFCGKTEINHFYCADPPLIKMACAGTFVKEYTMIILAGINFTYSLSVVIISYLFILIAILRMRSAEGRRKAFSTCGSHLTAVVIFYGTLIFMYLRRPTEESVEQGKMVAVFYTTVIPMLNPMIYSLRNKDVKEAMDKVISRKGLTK
Outline: (§1)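 Each entry records the cell line, G-protein, co-transfected protein and tags used. Methods varied with the source, often transient luciferase assays in mammalian cell lines. A receptor–molecule pair is called responsive (active) if the original authors judged its signal statistically different from baseline and non-responsive (inactive) otherwise.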

UniProt A2AVB0 = molecular target: T2, UniProt A2AVB0
T2 sequence (whole entry): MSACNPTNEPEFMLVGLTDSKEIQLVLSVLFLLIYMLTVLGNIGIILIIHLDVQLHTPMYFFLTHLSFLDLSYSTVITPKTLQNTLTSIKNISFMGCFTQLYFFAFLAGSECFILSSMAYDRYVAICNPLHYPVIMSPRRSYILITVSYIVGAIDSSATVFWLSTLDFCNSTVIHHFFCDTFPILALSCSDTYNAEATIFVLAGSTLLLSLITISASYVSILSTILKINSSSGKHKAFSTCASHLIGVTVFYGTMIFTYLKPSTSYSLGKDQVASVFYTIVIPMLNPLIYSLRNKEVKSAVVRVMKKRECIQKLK
Outline: as §1

UniProt E9PVX1 = molecular target: T3, UniProt E9PVX1
T3 sequence (whole entry): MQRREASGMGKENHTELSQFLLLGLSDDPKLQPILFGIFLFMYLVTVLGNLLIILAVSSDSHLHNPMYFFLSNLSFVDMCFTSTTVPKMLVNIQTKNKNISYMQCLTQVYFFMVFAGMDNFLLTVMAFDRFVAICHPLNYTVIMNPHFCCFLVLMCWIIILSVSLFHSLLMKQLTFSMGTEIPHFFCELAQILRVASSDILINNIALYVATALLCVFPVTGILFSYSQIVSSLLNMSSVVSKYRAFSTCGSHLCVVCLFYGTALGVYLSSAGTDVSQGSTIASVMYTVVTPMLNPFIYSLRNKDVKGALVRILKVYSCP
Outline: as §1

UniProt E9PZ66 = molecular target: T4, UniProt E9PZ66
T4 sequence (whole entry): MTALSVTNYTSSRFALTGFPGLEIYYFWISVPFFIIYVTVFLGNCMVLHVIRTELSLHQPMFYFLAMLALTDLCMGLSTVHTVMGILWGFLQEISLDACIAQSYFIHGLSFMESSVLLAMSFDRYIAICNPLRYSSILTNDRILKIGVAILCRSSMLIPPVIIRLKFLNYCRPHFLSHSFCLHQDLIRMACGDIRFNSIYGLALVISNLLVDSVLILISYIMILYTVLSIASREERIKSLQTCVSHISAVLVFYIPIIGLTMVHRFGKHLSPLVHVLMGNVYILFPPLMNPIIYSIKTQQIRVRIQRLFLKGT
Outline: as §1

UniProt E9Q4X7 = molecular target: T5, UniProt E9Q4X7
T5 sequence (whole entry): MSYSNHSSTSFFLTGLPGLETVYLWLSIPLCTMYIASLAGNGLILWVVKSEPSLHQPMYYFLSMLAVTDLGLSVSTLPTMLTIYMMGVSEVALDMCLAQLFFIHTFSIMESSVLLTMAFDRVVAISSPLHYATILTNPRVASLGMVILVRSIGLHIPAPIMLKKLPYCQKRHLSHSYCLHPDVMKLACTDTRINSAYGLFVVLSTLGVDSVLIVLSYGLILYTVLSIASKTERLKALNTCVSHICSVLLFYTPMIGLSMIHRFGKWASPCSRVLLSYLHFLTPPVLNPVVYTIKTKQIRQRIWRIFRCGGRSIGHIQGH
Outline: as §1

UniProt E9Q546 = molecular target: T6, UniProt E9Q546
T6 sequence (whole entry): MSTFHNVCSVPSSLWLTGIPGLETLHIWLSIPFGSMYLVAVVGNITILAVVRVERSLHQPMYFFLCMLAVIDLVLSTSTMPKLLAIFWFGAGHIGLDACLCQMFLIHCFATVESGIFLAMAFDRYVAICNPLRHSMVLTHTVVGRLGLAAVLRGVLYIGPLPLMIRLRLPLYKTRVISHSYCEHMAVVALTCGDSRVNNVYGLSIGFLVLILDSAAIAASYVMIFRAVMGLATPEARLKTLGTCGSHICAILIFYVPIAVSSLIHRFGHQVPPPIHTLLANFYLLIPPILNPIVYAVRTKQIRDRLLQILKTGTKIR
Outline: as §1

UniProt E9Q6Z7 = molecular target: T7, UniProt E9Q6Z7
T7 sequence (whole entry): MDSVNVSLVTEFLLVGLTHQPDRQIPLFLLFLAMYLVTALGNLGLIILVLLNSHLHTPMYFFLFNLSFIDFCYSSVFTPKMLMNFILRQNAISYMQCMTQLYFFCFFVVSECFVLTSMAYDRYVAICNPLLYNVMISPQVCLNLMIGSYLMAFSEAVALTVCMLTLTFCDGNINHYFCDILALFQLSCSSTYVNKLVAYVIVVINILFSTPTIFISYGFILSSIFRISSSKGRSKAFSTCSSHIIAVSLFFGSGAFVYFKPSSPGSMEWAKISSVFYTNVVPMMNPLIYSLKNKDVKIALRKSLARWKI
Outline: as §1

UniProt E9PXN3 = molecular target: T8, UniProt E9PXN3
T8 sequence (whole entry): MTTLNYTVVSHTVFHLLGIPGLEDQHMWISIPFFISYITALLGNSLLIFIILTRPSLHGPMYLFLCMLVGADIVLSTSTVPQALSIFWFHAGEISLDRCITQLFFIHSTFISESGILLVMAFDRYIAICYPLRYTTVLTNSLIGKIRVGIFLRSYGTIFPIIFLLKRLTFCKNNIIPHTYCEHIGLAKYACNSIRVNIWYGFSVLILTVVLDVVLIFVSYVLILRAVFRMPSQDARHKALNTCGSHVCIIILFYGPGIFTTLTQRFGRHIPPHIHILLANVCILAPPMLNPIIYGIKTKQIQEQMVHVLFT
Outline: as §1

UniProt E9PX47 = molecular target: T9, UniProt E9PX47
T9 sequence (whole entry): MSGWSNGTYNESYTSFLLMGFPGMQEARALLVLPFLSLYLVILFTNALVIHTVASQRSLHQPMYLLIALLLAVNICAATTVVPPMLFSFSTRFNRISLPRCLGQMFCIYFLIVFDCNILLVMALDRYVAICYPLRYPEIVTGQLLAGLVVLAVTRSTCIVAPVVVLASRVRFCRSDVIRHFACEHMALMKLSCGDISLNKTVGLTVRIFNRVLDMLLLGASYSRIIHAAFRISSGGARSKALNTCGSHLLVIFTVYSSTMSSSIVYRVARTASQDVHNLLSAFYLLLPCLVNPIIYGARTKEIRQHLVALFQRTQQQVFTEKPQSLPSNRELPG
Outline: as §1

Measured: odorant receptor agonist call

O=C(OCc1ccccc1)c1ccccc1O
inactive: UniProt A2ATE5 | UniProt A2AVB0 | UniProt E9PVX1 | UniProt E9PZ66 | UniProt E9Q4X7 | UniProt E9Q546 | UniProt E9Q6Z7

O=C(O)CCCCCBr
inactive: UniProt A2ATE5 | UniProt A2AVB0 | UniProt E9PVX1 | UniProt E9PXN3 | UniProt E9PZ66 | UniProt E9Q4X7 | UniProt E9Q546 | UniProt E9Q6Z7

O=C([O-])CCCCCCCC(=O)[O-].[H+].[H+]
inactive: UniProt A2ATE5 | UniProt A2AVB0 | UniProt E9PVX1 | UniProt E9PXN3 | UniProt E9PZ66 | UniProt E9Q4X7 | UniProt E9Q546 | UniProt E9Q6Z7
active: UniProt E9PX47

CC=C(C)C=O
inactive: UniProt A2ATE5 | UniProt A2AVB0 | UniProt E9PVX1 | UniProt E9PZ66 | UniProt E9Q4X7 | UniProt E9Q546 | UniProt E9Q6Z7
